{"source": "paper PMC6613170", "about": "(Proceedings of the National Academy of Sciences of the …, 2019)", "key": {"CFTR": {"tested_on": "CFTR", "assay": "CFTR assay", "format": "cell-based, canine", "conditions": "100 nM PGE2"}, "[1]": {"tested_on": "truncated core catalytic domain of PDE4D without UCR1, UCR2, and C-terminal tail", "assay": "cAMP phosphodiesterase assay, truncated catalytic domain construct", "format": "biochemical", "conditions": "n = 4", "summary_of_the_method": "(§1)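 PDE4 constructs, including site-directed mutants, are expressed from pcDNA3.1 in transfected mammalian cells. Cells are lysed mechanically in KHEM buffer (50 mM KCl, 10 mM EGTA, 50 mM Hepes, 1.92 mM MgCl2, pH 7.4). Lysate is cleared at 2,000 × g for 10 min, then 100,000 × g for 30 min. Supernatant (200 ng–1 µg protein per reaction, BCA) is assayed for cAMP hydrolysis for 10 min under linear conditions.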"}, "human long form PDE4D5": {"target": "human long form PDE4D5 (Homo sapiens, UniProt Q08499)", "sequence (Q08499 1-745 isoform Q08499-6)": "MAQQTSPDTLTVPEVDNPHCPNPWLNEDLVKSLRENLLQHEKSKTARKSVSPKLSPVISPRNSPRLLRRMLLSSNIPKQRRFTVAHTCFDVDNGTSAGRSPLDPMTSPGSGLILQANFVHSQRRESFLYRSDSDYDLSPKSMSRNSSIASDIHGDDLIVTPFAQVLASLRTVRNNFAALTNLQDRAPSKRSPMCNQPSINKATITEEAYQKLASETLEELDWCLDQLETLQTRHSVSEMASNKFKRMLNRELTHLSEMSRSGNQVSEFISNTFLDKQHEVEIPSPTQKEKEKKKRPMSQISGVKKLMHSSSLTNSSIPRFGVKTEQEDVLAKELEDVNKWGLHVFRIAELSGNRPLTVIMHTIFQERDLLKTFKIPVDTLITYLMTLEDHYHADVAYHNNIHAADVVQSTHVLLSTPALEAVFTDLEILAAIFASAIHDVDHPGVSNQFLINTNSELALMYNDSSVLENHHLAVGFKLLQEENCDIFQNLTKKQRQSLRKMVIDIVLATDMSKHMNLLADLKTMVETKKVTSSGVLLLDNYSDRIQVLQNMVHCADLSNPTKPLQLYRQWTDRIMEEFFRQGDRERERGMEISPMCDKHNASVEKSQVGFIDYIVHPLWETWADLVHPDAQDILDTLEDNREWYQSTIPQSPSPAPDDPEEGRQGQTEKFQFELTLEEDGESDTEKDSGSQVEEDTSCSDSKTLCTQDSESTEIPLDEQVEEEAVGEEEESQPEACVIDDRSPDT", "assay": "cAMP phosphodiesterase assay, long isoform PDE4D5", "format": "biochemical", "summary_of_the_method": "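Human PDE4D5 is expressed from pcDNA3.1 in transfected mammalian cells. The 100,000 × g supernatant of KHEM-buffer lysates (200 ng–1 µg protein) is assayed for cAMP hydrolysis for 10 min under linear conditions, with test compound at 3, 10, 30 and 100 µM. Velocity is analysed by Eadie–Hofstee plot to give Vmax and Km for cAMP.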"}, "[2]": {"tested_on": "primary human ADPKD cells", "assay": "Primary human kidney cell cyst assay", "format": "cell-based", "summary_of_the_method": "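Primary epithelial cells from single kidney cysts of an ADPKD patient are grown in biogels with RenalCyte medium. Cysts form spontaneously or with 10 nM vasopressin, across graded test compound concentrations. Cysts are counted by manual imaging or automated whole-well imaging. Values are given as SD of four treatments.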"}, "[3]": {"tested_on": "primary human ADPKD cells", "assay": "Primary human ADPKD cell viability", "format": "cell-based", "conditions": "unstimulated and vasopressin-treated cultures", "summary_of_the_method": "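Primary epithelial cells cultured from single kidney cysts of a patient with ADPKD, kept in supplier's proprietary media. For the cyst assay, cells were grown in biogels with RenalCyte media in 96- or 384-well format. Viability was read as luminescence-based detection of ATP as a function of living cells.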"}, "OX161 cells": {"tested_on": "OX161 cells", "assay": "OX161 cyst assay", "format": "cell-based, human"}, "Ser651Asp-PDE4D5": {"target": "Ser651Asp-PDE4D5 (Homo sapiens, UniProt Q08499, S715D)", "sequence (Q08499 1-745 isoform Q08499-6 S651D)": "as the sequence (Q08499 1-745 isoform Q08499-6) above, with S651D counted along it", "assay": "cAMP phosphodiesterase assay, Erk phosphomimetic mutant", "format": "biochemical", "summary_of_the_method": "(§2)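 PDE4 constructs were expressed from pcDNA3.1 (mutants by site-directed mutagenesis) after lipid transfection into mammalian cells. Lysate was spun at 2,000 × g for 10 min, then 100,000 × g for 30 min, and supernatant protein was measured by BCA. cAMP hydrolysis used 200 ng–1 µg protein per reaction for 10 min, within the linear range.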"}, "MDCK cells [4]": {"tested_on": "MDCK cells", "assay": "cAMP ELISA in forskolin-challenged MDCK cells", "format": "cell-based, canine", "conditions": "15 min", "summary_of_the_method": "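MDCK cells in 2D culture (DMEM, 10% FBS) are pretreated for 1 h with test compound (3 µM), with or without roflumilast (100 nM), then challenged with forskolin (3 µM, 15 min). Intracellular and extracellular cAMP are measured with a commercial cAMP ELISA kit. Intracellular data are mean ± SD of n = 7 experiments; extracellular data come from three independent experiments.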"}, "DD1-R499D-PDE4D5": {"target": "DD1-R499D-PDE4D5 (Homo sapiens, UniProt Q08499, N238A/N239A/R237A/R563D)", "sequence (Q08499 1-745 isoform Q08499-6 R173A/N174A/N175A/R499D)": "as the sequence (Q08499 1-745 isoform Q08499-6) above, with R173A, N174A, N175A, R499D counted along it", "assay": "cAMP phosphodiesterase assay, dimerization-deficient mutant", "format": "biochemical", "summary_of_the_method": "as §2"}, "MDCK cells [5]": {"tested_on": "MDCK cells", "assay": "xCELLigence impedance-based proliferation assay", "format": "cell-based, canine", "conditions": "2D culture; MR-L2 added 24 h after inception", "summary_of_the_method": "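MDCK cells are plated at 5,000 cells per well in 2D culture and left to adhere for 24 h. Test compound is then added, and cell number is followed by xCELLigence electrical-impedance monitoring.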"}, "PDE4C3": {"target": "PDE4C3 (Homo sapiens, UniProt Q08493)", "sequence (Q08493 1-680 isoform Q08493-3, species assumed)": "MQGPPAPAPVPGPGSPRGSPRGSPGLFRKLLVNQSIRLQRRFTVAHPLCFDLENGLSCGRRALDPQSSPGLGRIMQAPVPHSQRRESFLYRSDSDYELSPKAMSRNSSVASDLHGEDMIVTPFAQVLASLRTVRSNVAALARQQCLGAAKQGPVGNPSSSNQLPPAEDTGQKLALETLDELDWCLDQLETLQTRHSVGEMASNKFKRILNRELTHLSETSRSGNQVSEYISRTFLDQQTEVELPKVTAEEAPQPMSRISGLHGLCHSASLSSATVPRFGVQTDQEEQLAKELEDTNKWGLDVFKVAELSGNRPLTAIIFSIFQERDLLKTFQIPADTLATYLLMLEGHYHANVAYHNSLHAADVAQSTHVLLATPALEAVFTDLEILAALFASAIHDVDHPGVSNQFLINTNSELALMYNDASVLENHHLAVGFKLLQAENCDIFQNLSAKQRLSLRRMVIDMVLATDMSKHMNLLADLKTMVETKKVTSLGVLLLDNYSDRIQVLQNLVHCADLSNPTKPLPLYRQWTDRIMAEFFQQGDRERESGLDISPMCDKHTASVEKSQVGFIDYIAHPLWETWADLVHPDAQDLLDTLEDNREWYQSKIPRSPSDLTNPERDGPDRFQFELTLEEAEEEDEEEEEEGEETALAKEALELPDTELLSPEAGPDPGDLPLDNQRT", "assay": "cAMP phosphodiesterase assay, long isoform PDE4C3", "format": "biochemical", "summary_of_the_method": "as §1"}, "S133D-PDE4D5": {"target": "S133D-PDE4D5 (Homo sapiens, UniProt Q08499, S197D)", "sequence (Q08499 1-745 isoform Q08499-6 S133D)": "as the sequence (Q08499 1-745 isoform Q08499-6) above, with S133D counted along it", "assay": "cAMP phosphodiesterase assay, MK2 phosphomimetic mutant", "format": "biochemical", "summary_of_the_method": "as §2"}, "PDE4B1": {"target": "PDE4B1 (Homo sapiens, UniProt Q07343)", "sequence (Q07343 whole entry, species assumed, canonical isoform)": "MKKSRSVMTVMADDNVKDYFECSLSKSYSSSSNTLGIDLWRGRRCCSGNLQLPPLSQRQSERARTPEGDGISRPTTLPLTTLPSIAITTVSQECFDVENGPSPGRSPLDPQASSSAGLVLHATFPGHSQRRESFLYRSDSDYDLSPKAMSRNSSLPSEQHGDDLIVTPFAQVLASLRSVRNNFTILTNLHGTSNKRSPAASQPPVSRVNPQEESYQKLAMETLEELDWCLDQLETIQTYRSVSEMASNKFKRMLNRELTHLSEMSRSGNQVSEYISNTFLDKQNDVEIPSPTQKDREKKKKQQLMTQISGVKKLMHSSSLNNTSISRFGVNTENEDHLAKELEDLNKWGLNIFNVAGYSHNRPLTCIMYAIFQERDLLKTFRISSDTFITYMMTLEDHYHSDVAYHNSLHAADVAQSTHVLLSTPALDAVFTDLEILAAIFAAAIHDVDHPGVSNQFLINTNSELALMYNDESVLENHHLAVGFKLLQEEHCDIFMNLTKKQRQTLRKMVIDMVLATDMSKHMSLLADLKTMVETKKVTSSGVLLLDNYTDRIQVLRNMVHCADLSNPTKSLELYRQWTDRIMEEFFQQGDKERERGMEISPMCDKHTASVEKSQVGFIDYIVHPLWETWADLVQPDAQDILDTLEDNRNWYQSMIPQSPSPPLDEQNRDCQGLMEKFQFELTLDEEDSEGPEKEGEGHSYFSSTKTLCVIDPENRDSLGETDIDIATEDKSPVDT", "assay": "cAMP phosphodiesterase assay, long isoform PDE4B1", "format": "biochemical", "summary_of_the_method": "as §1"}, "MDCK cells [6]": {"tested_on": "MDCK cells", "assay": "DNA normalized ATP levels in MDCK cystic cultures", "format": "cell-based, canine", "conditions": "MR-L2 3 µM; ± SD"}, "PDE4A4": {"target": "PDE4A4 (Homo sapiens, UniProt P27815)", "sequence (P27815 whole entry, canonical isoform)": "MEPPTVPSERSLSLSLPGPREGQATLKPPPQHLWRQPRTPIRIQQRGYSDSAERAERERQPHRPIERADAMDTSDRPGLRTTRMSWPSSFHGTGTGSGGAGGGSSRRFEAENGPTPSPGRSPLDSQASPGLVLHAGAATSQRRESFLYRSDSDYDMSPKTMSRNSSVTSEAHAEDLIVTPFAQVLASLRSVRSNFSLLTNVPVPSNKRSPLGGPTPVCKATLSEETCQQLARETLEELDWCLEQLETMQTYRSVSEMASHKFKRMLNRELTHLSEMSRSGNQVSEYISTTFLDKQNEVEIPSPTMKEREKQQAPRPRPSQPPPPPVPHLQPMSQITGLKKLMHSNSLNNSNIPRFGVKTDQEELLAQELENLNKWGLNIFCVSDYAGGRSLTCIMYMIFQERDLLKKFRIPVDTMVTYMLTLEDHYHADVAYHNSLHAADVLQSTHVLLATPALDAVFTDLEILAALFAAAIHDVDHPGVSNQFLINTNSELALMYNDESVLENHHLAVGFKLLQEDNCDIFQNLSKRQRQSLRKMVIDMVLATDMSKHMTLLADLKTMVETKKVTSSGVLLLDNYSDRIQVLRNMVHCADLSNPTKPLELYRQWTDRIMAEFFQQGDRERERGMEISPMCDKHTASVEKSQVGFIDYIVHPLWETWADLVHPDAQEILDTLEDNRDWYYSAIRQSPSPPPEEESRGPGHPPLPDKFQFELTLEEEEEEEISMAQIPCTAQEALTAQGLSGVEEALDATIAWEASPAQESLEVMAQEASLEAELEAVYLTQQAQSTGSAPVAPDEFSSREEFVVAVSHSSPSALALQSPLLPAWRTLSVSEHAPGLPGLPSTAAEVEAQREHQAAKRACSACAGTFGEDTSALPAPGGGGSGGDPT", "assay": "cAMP phosphodiesterase assay, long isoform PDE4A4", "format": "biochemical", "conditions": "compared with the other long isoforms", "summary_of_the_method": "as §2"}, "[7]": {"tested_on": "short isoforms of PDE4A, B, and D families", "assay": "cAMP phosphodiesterase assay, short PDE4 isoforms", "format": "biochemical", "summary_of_the_method": "as §1"}, "MDCK cells [8]": {"tested_on": "MDCK cells", "assay": "MDCK cyst assay", "format": "cell-based, canine"}, "S126D:S133D-PDE4D5": {"target": "S126D:S133D-PDE4D5 (Homo sapiens, UniProt Q08499, S190D/S197D)", "sequence (Q08499 1-745 isoform Q08499-6 S126D/S133D)": "as the sequence (Q08499 1-745 isoform Q08499-6) above, with S126D, S133D counted along it", "assay": "cAMP phosphodiesterase assay, PKA/MK2 double phosphomimetic mutant", "format": "biochemical", "conditions": "relative to S126D-PDE4D5", "summary_of_the_method": "as §1"}}, "data": [{"smiles": "O=C(O)c1ccc(/C=C2\\SC(=S)N(c3cccc(C(F)(F)F)c3)C2=O)cc1", "note": "[CFTRINH172, reference compound]", "values": [{"measurement": "PGE2-induced membrane depolarization", "setting": "CFTR; CFTR inhibitor 100 µM", "result": "reversed"}]}, {"smiles": "CCc1nc(-c2ccc(Cl)c(F)c2)nn1CC(=O)NCc1cc(Cl)cc(Cl)c1", "note": "[MR-L2, 2-(3-(4-chloro-3-fluorophenyl)-5-ethyl-1H-1,2,4-triazol-1-yl)-N-(3,5-dichlorobenzyl)acetamide]", "values": [{"measurement": "activation of truncated core catalytic domain of PDE4D", "setting": "[1]", "result": "does not activate"}, {"measurement": "mode of action on cAMP hydrolysis by PDE4D5", "setting": "human long form PDE4D5", "result": "reversible, noncompetitive activator"}, {"measurement": "increase in activity over basal levels", "setting": "human long form PDE4D5; maximally effective concentrations of MR-L2", "result": "~60", "unit": "%"}, {"measurement": "number of cysts formed in 3D culture", "setting": "[2]; unstimulated (spontaneous cyst formation)", "result": "clearly suppressed the number of cysts"}, {"measurement": "number of cysts formed in 3D culture", "setting": "[2]; vasopressin-treated (10 nM)", "result": "clearly suppressed the number of cysts"}, {"measurement": "cell viability", "setting": "[3]", "result": "without adversely affecting cell viability"}, {"measurement": "PGE2-stimulated cystogenesis of OX161 cells", "setting": "OX161 cells; concentration-dependent", "result": "attenuated"}, {"measurement": "activation of Ser651Asp-PDE4D5", "setting": "Ser651Asp-PDE4D5", "result": "comparable increase in activity to that seen when employing wild-type PDE4D5"}, {"measurement": "intracellular cAMP elevation in response to forskolin", "setting": "MDCK cells [4]; 1-h pretreatment with MR-L2, forskolin 3 µM", "result": "significantly suppressed cAMP elevation"}, {"measurement": "extracellular level of cAMP", "setting": "MDCK cells [4]; MR-L2 3 µM, 1 h before forskolin 3 µM", "result": "significantly reduced"}, {"measurement": "activation of DD1-R499D-PDE4D5", "setting": "DD1-R499D-PDE4D5", "result": "complete loss of sensitivity to activation"}, {"measurement": "effect on cell number (cytotoxicity)", "setting": "MDCK cells [5]", "result": "no effect"}, {"measurement": "activation of PDE4C3", "setting": "PDE4C3", "result": "activates"}, {"measurement": "activation of S133D-PDE4D5", "setting": "S133D-PDE4D5", "result": "activated by MR-L2 to a similar extent to wild-type PDE4D5"}, {"measurement": "activation of PDE4B1", "setting": "PDE4B1", "result": "activates"}, {"measurement": "reduction in the ATP/DNA ratio", "setting": "MDCK cells [6]", "result": "15.6 ± 30", "unit": "%"}, {"measurement": "activation of PDE4A4", "setting": "PDE4A4", "result": "slightly enhanced magnitude of activation"}, {"measurement": "activation of short PDE4 isoforms", "setting": "[7]", "result": "did not activate"}, {"measurement": "PGE2-stimulated cyst formation", "setting": "MDCK cells [8]; MR-L2 3 µM, incremental PGE2 concentrations", "result": "suppressed"}, {"measurement": "forskolin-induced cyst formation", "setting": "MDCK cells [8]; MR-L2 3 µM, incremental forskolin concentrations", "result": "suppressed forskolin-induced cyst formation"}, {"measurement": "EC50", "setting": "MDCK cells [8]; read-out: EC50, suppression of PGE2-induced cyst formation, PGE2 300 nM", "result": 1000, "unit": "nM"}, {"measurement": "activation of S126D:S133D-PDE4D5", "setting": "S126D:S133D-PDE4D5", "result": "partially restore sensitivity"}, {"measurement": "PGE2-elicited CFTR activity (membrane depolarization)", "setting": "CFTR; MR-L2 preincubation 40 min", "result": "clearly suppressed in a concentration-dependent manner"}]}, {"smiles": "O=C(Nc1c(Cl)cncc1Cl)c1ccc(OC(F)F)c(OCC2CC2)c1", "note": "[roflumilast, reference compound]", "values": [{"measurement": "effect on suppression of forskolin-stimulated cAMP accumulation by MR-L2 (3 µM)", "setting": "MDCK cells [4]; roflumilast 100 nM cotreatment, forskolin 3 µM", "result": "ablated the suppressive effect of MR-L2"}, {"measurement": "effect on suppression of cystogenesis by MR-L2 (3 µM)", "setting": "MDCK cells [8]; roflumilast 100 nM, PGE2 300 nM", "result": "interdict the suppression of cystogenesis"}]}, {"smiles": "COc1ccc(C2CNC(=O)C2)cc1OC1CCCC1", "note": "(stereo not shown) [rolipram, reference compound]", "values": [{"measurement": "cystogenesis of OX161 cells", "setting": "OX161 cells; challenge with rolipram, 3D culture", "result": "enhanced"}, {"measurement": "effect on agonist-driven (PGE2-induced) cyst formation", "setting": "MDCK cells [8]; increasing concentrations of rolipram", "result": "exacerbates agonist-driven cyst formation in a concentration-dependent manner"}]}]}
